Reference: ChEMBL document CHEMBL3085627 (J Med Chem, 2013)

Assays:
D(2) dopamine receptor [1] = molecular target: T1, D(2) dopamine receptor (Homo sapiens, UniProt P14416); assay: Agonist activity at human dopamine D2L receptor expressed in CHO […] assessed as inhibition of forskolin-stimulated cAMP production after 30 mins by Alphascreen assay; type: functional, cell-based
Procedure, shortened: (§1)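 Concentration-response curves are fitted to the operational model of agonism to derive functional affinity (pKA) and efficacy (τ). The transduction coefficient log(τ/KA) is calculated per pathway, and bias is expressed as ΔΔlog(τ/KA). Statistical comparison uses Student's t-test.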

D(2) dopamine receptor [2] = molecular target: T1, D(2) dopamine receptor; assay: Agonist activity at human dopamine D2L receptor expressed in CHO […] assessed as phosphorylation of ERK1/2 by Alphascreen assay; type: cell-based; procedure, shortened: as §1
D(2) dopamine receptor [3] = molecular target: T1, D(2) dopamine receptor; assay: Displacement of [3H]-spiperone from human dopamine D2L receptor expressed in CHO cell membranes after 3 hrs by liquid scintillation counting analysis
Procedure, shortened: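 Competition against the radiolabeled antagonist [3H]spiperone at human D2L receptor in FlpIn CHO cell membranes. Affinity is reported as Ki.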

D(2) dopamine receptor [4] = molecular target: T1, D(2) dopamine receptor; details: CHO

T1 sequence (P14416 whole entry): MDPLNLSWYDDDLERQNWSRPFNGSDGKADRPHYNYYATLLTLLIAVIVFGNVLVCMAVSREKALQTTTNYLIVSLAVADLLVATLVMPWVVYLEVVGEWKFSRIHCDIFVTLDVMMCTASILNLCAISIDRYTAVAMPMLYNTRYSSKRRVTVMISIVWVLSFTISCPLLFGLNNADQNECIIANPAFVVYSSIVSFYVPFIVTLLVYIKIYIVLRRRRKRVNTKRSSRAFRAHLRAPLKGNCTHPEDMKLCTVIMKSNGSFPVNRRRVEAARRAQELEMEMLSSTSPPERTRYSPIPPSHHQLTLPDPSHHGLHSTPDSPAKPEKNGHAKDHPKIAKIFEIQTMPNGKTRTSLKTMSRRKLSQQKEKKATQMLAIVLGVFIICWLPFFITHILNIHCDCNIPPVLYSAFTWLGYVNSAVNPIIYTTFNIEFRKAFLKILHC

Row | pKA (D(2) dopamine receptor [1]) | pKA (D(2) dopamine receptor [2]) | Ki (D(2) dopamine receptor [3]) | KiH (D(2) dopamine receptor [4]) | KiL (D(2) dopamine receptor [4]) | SMILES
1 | 7.11 | 7.51 |  |  |  | CC(C)(C)OC(=O)N[C@H]1CC[C@H](CCN2CCN(c3cccc(Cl)c3Cl)CC2)CC1
2 | 6.92 | 7.56 | 42.7 nM |  |  | CN(C)C(=O)NC[C@H]1CC[C@H](CN2CCN(c3cccc(Cl)c3Cl)CC2)CC1
3 | 6.73 | 6.79 |  |  |  | CC(C)(C)OC(=O)N[C@H]1CC[C@@H](CCN2CCN(c3cccc(Cl)c3Cl)CC2)CC1
4 | 6.27 | 5.43 | 309 nM |  |  | CC(C)(C)OC(=O)N[C@H]1CC[C@H](CN2CCN(c3cccc(Cl)c3Cl)CC2)CC1
5 |  |  | 10.5 nM |  |  | CC(C)(C)OC(=O)N[C@H]1CC[C@H](CCN2CCCN(c3cccc(Cl)c3Cl)CC2)CC1
6 | 6.95 | 6.86 | 148 nM |  |  | CC(C)(C)OC(=O)NC[C@H]1CC[C@H](CN2CCN(c3cccc(Cl)c3Cl)CC2)CC1
7 |  | 7.61 |  |  |  | CN(C)C(=O)N[C@H]1CC[C@H](CCN2CCN(c3cccc(Cl)c3Cl)CC2)CC1
8 | 6.45 | 7.1 |  |  |  | CC(C)(C)OC(=O)N[C@H]1CC[C@H](CCN2CCc3ccccc3C2)CC1
9 | 7.34 |  |  |  |  | CC(C)(C)OC(=O)N[C@H]1CC[C@@H](CCN2CCc3ccccc3C2)CC1

Continued, compound first:

Row | SMILES | pKA (D(2) dopamine receptor [1]) | pKA (D(2) dopamine receptor [2]) | Ki (D(2) dopamine receptor [3]) | KiH (D(2) dopamine receptor [4]) | KiL (D(2) dopamine receptor [4])
10 | CN(C)C(=O)N[C@H]1CC[C@@H](CCN2CCc3ccccc3C2)CC1 | 6.96 |  |  |  | 
11 | O=C(N[C@H]1CC[C@H](CCN2CCc3ccccc3C2)CC1)Oc1ccccc1 | 5.67 |  | 912 nM |  | 
12 | CC(C)(C)NC(=O)N[C@H]1CC[C@H](CCN2CCc3ccccc3C2)CC1 | 6.72 |  | 245 nM |  | 
13 | CC(C)(C)OC(=O)N[C@H]1CC[C@H](CN2CCc3ccccc3C2)CC1 | 7.18 | 7.48 | 355 nM |  | 
14 | CC(C)(C)OC(=O)N[C@H]1CC[C@H](CCN2CCc3ccc(C#N)cc3C2)CC1 | 6.81 |  | 2240 nM |  | 
15 | CC(C)(C)OC(=O)NC[C@H]1CC[C@H](CN2CCc3ccccc3C2)CC1 | 6.82 | 6.69 | 1150 nM |  | 
16 | CCOC(=O)N[C@H]1CC[C@H](CCN2CCc3ccccc3C2)CC1 | 7.23 |  |  |  | 
17 | CC(=O)N[C@H]1CC[C@H](CCN2CCc3ccccc3C2)CC1 | 6.85 |  |  |  | 
18 | CN(C)C(=O)N[C@H]1CC[C@H](CCN2CCc3ccccc3C2)CC1 | 7.19 |  |  |  | 
19 | CC(C)(C)OC(=O)N[C@H]1CC[C@H](CCN2CCc3ccc([N+](=O)[O-])cc3C2)CC1 |  |  | 380 nM |  | 
20 | CC(=O)N[C@H]1CC[C@H](CCN2CCc3ccc(C#N)cc3C2)CC1 |  |  | 23.4 nM |  | 
21 | CC(C)(C)OC(=O)Nc1ccc(CCN2CCc3ccccc3C2)cc1 | 5.95 |  | 550 nM |  | 
22 | CC(C)OC(=O)N[C@H]1CC[C@H](CCN2CCc3ccccc3C2)CC1 | 6.3 |  | 1480 nM |  | 
23 | CC(C)COC(=O)N[C@H]1CC[C@H](CCN2CCc3ccccc3C2)CC1 | 6.05 |  | 5250 nM |  | 
24 | NCCc1ccc(O)c(O)c1 |  |  |  | 58 nM | 3.42 µM
